Experimental findings from the RNAGym collection of RNA variant scans (doi:10.1126/science.aae0568) are described below.

Variants at the floor of the assay were thinned out.

B1: tRNA (parent)
chain: GUUCCGUUGGCGUAAUGGUAACGCGUCUCCCUCCUAAGGAGAAGACUGCGGGUUCGAGUCCCGUACGGAACG

In the series the parent is B1. Nature of the series: yeast fitness relative to wild type (ratio to wild type); higher = fitter; tRNA-Arg(CCU), competitive growth, 37 C, YPD. The method in brief: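 Start and end populations of a pooled competition were compared by 100-nucleotide paired-end sequencing of gene amplicons. The Saccharomyces cerevisiae strains carried tRNA-Arg(CCU) gene variants at the native genomic locus, synthesised with a 3% per-site mutation rate at 69 sites, and competed in YPD at 37°C for 24 hours in six parallel replicates. Darwinian fitness relative to wild type was based on the change in genotype frequencies. Genotypes required ≥ 100 starting reads, and estimates < 0.5 were set to 0.5.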
With GUUCCGUUGGCGUAAUGGUAACGCGUCUCCUUCCUAAGGAGGAGACUGCGGGUUCGAGUCCCGUACGGAACG, the yeast fitness was determined as 0.73.
Regarding GUUCCGUUGGCGUAAUGGUAACGCGUCUCCUUCCUAAGGAGAAGCCUGCGGGUUCGAGUCGCGUCCGGAACG, the yeast fitness is not above 0.5.
As for GUUCCGUUGGCGUAAUGGUAACGCGUCUCCGUCCUAAGGAGAAGACUGGGGGUUCGAGUCCUGUACCAAACG, the yeast fitness turned out to be 0.539.
The result for GUUCCGUUGGCGUAAUGGUAACGCGUCUCCUUCCUAAGGAGAAGACUGCGGAUUCGAGUCCCGUACGGAACG reads 0.871; that for GUUCCGUUGGCGUAAUGGUAACGCGUCUCCGUCCUAAGGAGAAGACUGCGGGUGCGAGUCCCGUACGGAACG, 0.6.
For the variant GUUCCGUUGGCGUAAUGGUAACGCGUCUCCGUCCUAAGGAAAAGACUGCGGGCUCGAGUCCCGUACGGAACG, the yeast fitness stood at 0.52.
Take GUUCCGUUGGCGUAAUGGUAACGCGUCUCCGUCCUAAGGAGAAGAGUGCGGGUUCGACUCCCGUACGGAACG: the yeast fitness worked out at 0.928.
With GUUCCGUUGGCGUAAUGGUAACGCGUCUCCGUCCUAAGGAGAAGACUGCGGGUUCGAGUCCCCUCCGGAACG, the yeast fitness is not above 0.5.
The result for GUUCCGUUGGCGUAAUGGUAACGCGUCUCCUUCCUAAGGAGAAGACUGCGGGUUCGAGUACCGUACAGAACG reads not above 0.5; that for GUUCCGUUGGCGUAAUGGUAACGCGUCUCCUUCCUAAGGAGAAGACUGCGGGUUCGAGUCAUGUUCGGAACG, not above 0.5; that for GUUCCGUUGGCGUAAUGGUAACGCGUCUCCUUCCUAAGGACACGACUGCGGGUUCGAGUGCCGUACGGAACG, not above 0.5.
GUUCCGUUGGCGUAAUGGUAACGCGUCUCCUUCCUAAGGAGAAGACUACGGGUUUGAGUCCCCUACGGAACG: the yeast fitness came out at 0.595.
Regarding GUUCCGUUGGCGUAAUGGUAACGCGUCUCCUCCCUAAGGAGAAGACUGCGGGUUCGAGUCCCGUACGGAACG, the yeast fitness was 0.812.
Take GUUCCGUUGGCGUAAUGGUAACGCGUCUCCUUCCUAAGGAGAAGACUGCGGGUUCGAGUCCCGUACGAGACG: the yeast fitness was determined as 0.702.
Regarding GUUCCGUUGGCGUAAUGGUAACGCGUCUCCGUCCUAAGGAGAAGACUGCGGGUUCGAGUCCGGUACGGAACG, the yeast fitness was determined as 0.827.
Regarding GUUCCGUUGGCGUAAUGGUAACGCGUCUCCUUCCUACGGAGAAGACUGCGGGUUUGAGUCCCGUUCGGAGCG, the yeast fitness was not above 0.5.
In the case of GUUCCGUUGGCGUAAUGGUAACGCGUCUCCUUCCUAAGGAUAAGACUGCGGGUUCGAGUCCCAUACGGAACG, the yeast fitness stood at 0.721.
On to GUUCCGUUGGCGUAAUGGUAACGCGUCUCCUUCCUAAGGUGAAGACUGCGGGUUCGAGCCCCGUACGGAACG, for which the yeast fitness was found to be 0.648.
In the case of GUUCCGUUGGCGUAAUGGUAACGCGUCUCCUUCCUAAGGAGAAGACUGCGGGUUCGAGUCGCGUAGGGAACG, the yeast fitness is not above 0.5.
Consider GUUCCGUUGGCGUAAUGGUAACGCGUCUCCGUCCUAAGGAGAAGACUGCGGGUUCGAGUCGCGUACGGAACG, for which the yeast fitness came to 0.623.
Regarding GUUCCGUUGGCGUAAUGGUAACGCGUCUCCUUCCUAAGGAGAAGACUGCGGGUUCGAGUCCCGUACGGACCG, the yeast fitness was found to be 1.05.
Regarding GUUCCGUUGGCGUAAUGGUAACGCGUCUCCUUCCUAAGGGGAAGACUCCGGGUUCGUGACCCGUACGGCACG, the yeast fitness was not above 0.5.
For the variant GUUCCGUUGGCGUAAUGGUAACGCGUCUCCUUCCUAAGGAGAAGACUGCGGGUUCGAGUCCCGUACGGUCCG, the yeast fitness is 0.778.
Regarding GUUCCGUUGGCGUAAUGGUAACGCGUCUCCUUCCUAAGGAGAAGACUGCGGGUUCGAGUCUCGUACGGAUCG, the yeast fitness was found to be 0.696.
The same measure for GUUCCGUUGGCGUAAUGGUAACGCGUCUCCGCCCUAUGGAGAAGACUGCGGGUUCGAGUCCCGUACGGAACG: not above 0.5; for GUUCCGUUGGCGUAAUGGUAACGCGUCUCCGUCCUAAGGAGAAGACUGCGCGUUCGAGUCUCGUACGGAACG: not above 0.5.
Turning to GUUCCGUUGGCGUAAUGGUAACGCGUCUCCGUCUUAAGGCAAAGACUGCGGGUUCGAGUCCCGUACGGAACG, the yeast fitness was not above 0.5.
Turning to GUUCCGUUGGCGUAAUGGUAACGCGUCUCCUUCCUAAGGAGAAGACUGCGGGUUCGGGUCCCGUAUGGAACG, the yeast fitness came out at 0.583.
On to GUUCCGUUGGCGUAAUGGUAACGCGUCUCCGUCCUAACGAGAUGACUGCGGGUUCGAGUCCCGUACGGAACG, for which the yeast fitness worked out at 0.538.
Take GUUCCGUUGGCGUAAUGGUAACGCGUCUCCUUCCUAAGGAUAAGACUGCGGGUUCAAGUCCCGUACGGAACG: the yeast fitness amounted to 0.686.
On to GUUCCGUUGGCGUAAUGGUAACGCGUCUCCGUCCUAAGGAGAAGACUGCGGGCUCGAGUCCCGUACGGAACG, for which the yeast fitness stood at 0.662.
The same measure for GUUCCGUUGGCGUAAUGGUAACGCGUCUCCUUCCUAAGGAGAAGAUUGCGAGUUCGAGUCCCGUACGGAACG: 0.968; for GUUCCGUUGGCGUAAUGGUAACGCGUCUCCUUCCUAAGGAGAAGACUGCGGGUUCGAGUCCCGUGCGGAACG: 1.11; for GUUCCGUUGGCGUAAUGGUAACGCGUCUCCGUCCUAAGGAGAAGACGGGGGGUUCGAGUCCCGUACGGAACG: 0.647.
For GUUCCGUUGGCGUAAUGGUAACGCGUCUCCUUCAUAAGGAGAAGACUGCGGGUUCGAGUCCCGUACGGAACG, the yeast fitness is 0.863.
The same measure for GUUCCGUUGGCGUAAUGGUAACGCGUCUCCUUCCUAAGGAGAAGAAUGCGGGUUCGCGUCCCGUUCGGAACG: not above 0.5.
Regarding GUUCCGUUGGCGUAAUGGUAACGCGUCUCCUUCCUAAGGAGAAGACUGCGGGUUCGAGUCCCGUACGGCUCG, the yeast fitness came to 0.747.
As for GUUCCGUUGGCGUAAUGGUAACGCGUCUCCUUCCUAAGGAGAAGACUGCGGGUUGGAGUCCUGUACGGAACG, the yeast fitness is not above 0.5.
The same measure for GUUCCGUUGGCGUAAUGGUAACGCGUCUCCUGGCUAAGGAGAAGACUGCGGGUUCGACUCCCGUACGGAACG: not above 0.5.
As for GUUCCGUUGGCGUAAUGGUAACGCGUCUCCUUCCUAAGGAGACGACUGCGGGUCCGAGUCCCGUACGGAACG, the yeast fitness was determined as 0.596.
For GUUCCGUUGGCGUAAUGGUAACGCGUCUCCGUCGUAAGGAGAAGUCUGCGGGUUCGAGUCCCCUACGGAACG, the yeast fitness was not above 0.5.
Turning to GUUCCGUUGGCGUAAUGGUAACGCGUCUCCGACCUAAGGCGAAGACUGCGGGUUCGAGUCCCGUACGGAACG, the yeast fitness was not above 0.5.
As to GUUCCGUUGGCGUAAUGGUAACGCGUCUCCUUCCUACGGAGAAGACUGCGGGUUCGAGUCCCGUACGGAACG, the yeast fitness is 0.761.
The same measure for GUUCCGUUGGCGUAAUGGUAACGCGUCUCCUUCCUAAGGAUAAGACUGCGGGUUCGAGUCCCGUACGGAACG: 1.03; for GUUCCGUUGGCGUAAUGGUAACGCGUCUCCGUCCCAAGGAGAAGAUUGCGGGUUCGAGUCCCGUACGGAACG: 0.582; for GUUCCGUUGGCGUAAUGGUAACGCGUCUCCUUCUUAAAGAGAACACUGCGGGUUCGAGUCCCGUACGGAACG: not above 0.5.
Take GUUCCGUUGGCGUAAUGGUAACGCGUCUCCUUCCUAAGGAGAAGAAUGCGGGUUCGUGUUCCGUACGGAACG: the yeast fitness was not above 0.5.
In the case of GUUCCGUUGGCGUAAUGGUAACGCGUCUCCUUCCUAAGGUGAAGACUGCGGGUCCGAGUCCCGUACGGAACG, the yeast fitness is 0.541.
In the case of GUUCCGUUGGCGUAAUGGUAACGCGUCUCCGUCCUAAGGAGAAGAGUGCAGGUUCGAGUCCCGUACGGAACG, the yeast fitness was 0.552.
For GUUCCGUUGGCGUAAUGGUAACGCGUCUCCUUCCUAAGGAGGAGACUGCGGGUUUGAGUCCCGUACGGAACG, the yeast fitness stood at 0.511.
Regarding GUUCCGUUGGCGUAAUGGUAACGCGUCUCCUUCCUAAGGAGAAGACUGCGGGUUCGAGUCCCCUACCGUACG, the yeast fitness came out at 0.511.
As to GUUCCGUUGGCGUAAUGGUAACGCGUCUCCUUCCUAAGGAGAAGACUCCGGGUUCGAGACCCGUACCGCACG, the yeast fitness is not above 0.5.
The result for GUUCCGUUGGCGUAAUGGUAACGCGUCUCCGUCCUAAGGAGAACACUGCGGCUUCGAGUGCCGUACGGAACG reads not above 0.5; that for GUUCCGUUGGCGUAAUGGUAACGCGUCUCCUUCCUAAGGAGAAGACUGCGAGUUCCAGUCCCGUACCGAACG, 0.526.
The same measure for GUUCCGUUGGCGUAAUGGUAACGCGUCUCCUUCCUAAGGAGAAGACUGCGGAUUCGAGUCCCGUACGCAACG: not above 0.5; for GUUCCGUUGGCGUAAUGGUAACGCGUCUCCGUCCUAAGGAGAAGACUGCGGGUUCGAAUCACGUACGGAACG: 0.708.
The result for GUUCCGUUGGCGUAAUGGUAACGCGUCUCCUUCCUAAGGAGAAGACUACGGGUUCGAGUCCCGUACGGCACG reads 0.772; that for GUUCCGUUGGCGUAAUGGUAACGCGUCUCCUUCCUAAGGCGAAGACUGCGGGUUCCAGUCCCGUACGGAACG, not above 0.5.
In the case of GUUCCGUUGGCGUAAUGGUAACGCGUCUCCGUCCUAAGGAGAAGACUGCGGGUUCGAGUCCCGCACAGAACG, the yeast fitness was not above 0.5.
Turning to GUUCCGUUGGCGUAAUGGUAACGCGUCUCCGUCCAAAGGAGAAGACUGCGGGUUCAAGUCCCAUACGGAACG, the yeast fitness was not above 0.5.
Take GUUCCGUUGGCGUAAUGGUAACGCGUCUCCUUCCUAAGCAGAAGACUGCGGGUUCGAGUCCCGUACGGAACG: the yeast fitness is 0.901.
On to GUUCCGUUGGCGUAAUGGUAACGCGUCUCCUUCCUAAGGAGAAGACUGCGGGUUCGAGUCCUAUACGGAACG, for which the yeast fitness stood at 0.617.
As to GUUCCGUUGGCGUAAUGGUAACGCGUCUCCUUCCUAAGGAGAACACUGCGGGUUCGAGUCCCGCACGGAACG, the yeast fitness is 0.559.
As to GUUCCGUUGGCGUAAUGGUAACGCGUCUCCGUCCUAAGGAGAAGACUGCGGGUUCGAGUCCCGUAUGGAACG, the yeast fitness turned out to be 0.867.
GUUCCGUUGGCGUAAUGGUAACGCGUCUCCGUCCUAAAGAGAAGACUGCGGAUUCGAGUCACAUACGGAACG: the yeast fitness was not above 0.5.
As to GUUCCGUUGGCGUAAUGGUAACGCGUCUCCUUUCUAAGGAGCAGACUGUGGGUUCGAGUCCCGUCCGGAACG, the yeast fitness is not above 0.5.
The same measure for GUUCCGUUGGCGUAAUGGUAACGCGUCUCCUUCCUAAGGAGACGACUGCGGGUUCGAGUCCCGUACGGCACG: 0.902.
As to GUUCCGUUGGCGUAAUGGUAACGCGUCUCCUUCCUAAGGAGAAGACUGCGGGUUUGAGUCCCGUACGGAUCG, the yeast fitness came out at 0.567.
Regarding GUUCCGUUGGCGUAAUGGUAACGCGUCUCCUUCCUAGGGAGAAGCCUGCGGGUUCGAGUCCCGUACGGAACG, the yeast fitness was found to be 0.618.
Turning to GUUCCGUUGGCGUAAUGGUAACGCGUCUCCUUCCUAAGGAGAAGAGUGCAGGUUCGAGUCUCGUACGGAACG, the yeast fitness is 0.649.
With GUUCCGUUGGCGUAAUGGUAACGCGUCUCCUCCCUAAGGAGAAGACUGCGGGUGUGAGUCUCGUACGGAACG, the yeast fitness was not above 0.5.
Take GUUCCGUUGGCGUAAUGGUAACGCGUCUCCUUCCUAAGGAGAAAACUGCGGGUUCGAGUCCCGUACGGAACG: the yeast fitness was determined as 1.02.
The result for GUUCCGUUGGCGUAAUGGUAACGCGUCUCCUUCCUAAGGAGAAGACUGCGAGUUCGAGUCCCGUACGGAACG reads 0.892; that for GUUCCGUUGGCGUAAUGGUAACGCGUCUCCGUCCUAAGGAGAAGACUGCGGGUUGGAGUCCCGUGCGGAACG, not above 0.5; that for GUUCCGUUGGCGUAAUGGUAACGCGUCUCCUUCCUAAGGAGAAGACUGCGGGUUCGAGUUCCGUACAGUACG, not above 0.5.
